Results from ChEMBL document CHEMBL1157456, “Unsymmetric aryl-alkyl disulfide growth inhibitors of methicillin-resistant Staphylococcus aureus and Bacillus anthracis” (Bioorg Med Chem, 2008).
≈ marks a conversion by molar mass, not a printed value. Calls of active or inactive are those of the source. The calls are words filed in the database; no cut-off is given here.

How the values were obtained:
[1] = system: Staphylococcus aureus; assay: Antibacterial activity against Staphylococcus aureus ATCC 25923 assessed as inhibition zone diameter at 20 ug after 24 hrs by Kirby-Bauer test; type: functional; conditions: ATCC 25923, 24 h, read-out: IZ
Summary of the method: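 Kirby-Bauer on TSA: a 0.5 McFarland saline suspension was spread as a lawn. 6 mm wells were bored and given 20 µL of 1 mg/mL compound in DMSO (20 ug). Plates ran 24 h at 37 °C. Inhibition zone diameter was averaged over 3 trials.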

[2] = system: Staphylococcus aureus; assay: Antibacterial activity against Staphylococcus aureus ATCC 25923 after 24 hrs by serial dilution method; type: functional; conditions: for MIC: ATCC 25923, 24 h
[3] = system: Bacillus anthracis; assay: Antibacterial activity against Bacillus anthracis after 24 hrs by serial dilution method; type: functional
[4] = system: Escherichia coli; assay: Inhibition of purified Escherichia coli FabH at 1 uM by trichloroacetic acid precipitation assay relative to control
Summary of the method: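 Purified ecFabH (100 nM monomer) was preincubated 15 min at room temperature with 1 µM compound in 50 mM sodium phosphate pH 7.4, without CoA. It was then added to [1-14C]acetyl-CoA (40 µM) and malonyl-ACP (10 µM), made with S. glaucescens FabD/ACP. 3-Ketoacyl-ACP was measured by TCA precipitation, as % inhibition versus a no-inhibitor control, in duplicate.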

[5] = system: Staphylococcus aureus; assay: Antibacterial activity against methicillin-resistant Staphylococcus aureus ATCC 43300 after 24 hrs by serial dilution method; type: functional; conditions: ATCC 43300, 24 h
[6] = system: Escherichia coli; assay: Antibacterial activity against Escherichia coli K12 ATCC 23590 after 24 hrs by serial dilution method; type: functional; conditions: K12, 24 h
[7] = system: Escherichia coli; assay: Inhibition of purified Escherichia coli FabH at 5 uM by trichloroacetic acid precipitation assay relative to control
Summary of the method: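 ecFabH (100 nM monomer) was preincubated 15 min at room temperature with 5 µM disulfide in 50 mM sodium phosphate pH 7.4. Radiolabeled 3-ketoacyl-ACP was formed from [1-14C]acetyl-CoA (40 µM) and malonyl-ACP (10 µM), the latter from a coupled S. glaucescens FabD/ACP system. Product was collected by TCA precipitation. Activity was expressed as % decrease versus a no-compound control, in duplicate.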

[8] = system: Bacillus anthracis; assay: Antibacterial activity against Bacillus anthracis assessed as inhibition zone diameter at 20 ug after 24 hrs by Kirby-Bauer test; type: functional; conditions: read-out: IZ
[9] = Inhibition of Escherichia coli FabH
[10] = molecular target: T1, Mycobacterial beta-ketoacyl-[acyl-carrier-protein] synthase III (Mycobacterium tuberculosis) (UniProt P9WNG3); assay: Inhibition of Mycobacterium tuberculosis FabH
T1 sequence (whole entry): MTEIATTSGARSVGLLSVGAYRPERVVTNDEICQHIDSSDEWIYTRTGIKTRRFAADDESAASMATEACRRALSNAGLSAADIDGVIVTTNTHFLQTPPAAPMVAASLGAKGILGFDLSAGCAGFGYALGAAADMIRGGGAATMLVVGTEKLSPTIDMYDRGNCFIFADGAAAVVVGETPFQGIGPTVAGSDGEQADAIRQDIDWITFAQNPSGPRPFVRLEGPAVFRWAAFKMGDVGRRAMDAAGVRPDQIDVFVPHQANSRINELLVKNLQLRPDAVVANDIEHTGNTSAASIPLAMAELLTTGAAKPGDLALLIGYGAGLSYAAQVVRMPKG

SMILES: CSSc1ccccn1
- zone of inhibition at 20 µg/disc [1]: 23 mm

SMILES: CSSc1ccc(NC(C)=O)cc1
- zone of inhibition at 20 µg/disc [1]: 20 mm

SMILES: CSSCCc1ccc([N+](=O)[O-])cc1
- Activity [2]: Active
- MIC [3]: 64 µg/mL (≈ 279 µM)

SMILES: CO[C@H]1C(=O)N(SC)[C@H]1c1ccccc1Cl
- inhibition [4]: 89%

SMILES: CC(C)SSc1ccc([N+](=O)[O-])cc1
- MIC [2]: < 0.125 µg/mL
- MIC [5]: < 0.125 µg/mL
- MIC [3]: 0.125 µg/mL (≈ 0.545 µM)
- MIC [6]: 96 µg/mL (≈ 419 µM)
- inhibition [7]: 98.5%

SMILES: CCOc1cccc(SSC)c1
- zone of inhibition at 20 µg/disc [1]: 9 mm

SMILES: O=C(O)c1cc([N+](=O)[O-])ccc1SSc1ccc([N+](=O)[O-])cc1C(=O)O
- Activity [2]: inactive

SMILES: CSSc1cccc([N+](=O)[O-])c1
- zone of inhibition at 20 µg/disc [1]: 36 mm
- zone of inhibition at 20 µg/disc [8]: 43 mm
- MIC [2]: 16 µg/mL (≈ 79.5 µM)
- MIC [5]: 64 µg/mL (≈ 318 µM)
- MIC [3]: 8 µg/mL (≈ 39.7 µM)

SMILES: CCCCSSc1ccc([N+](=O)[O-])cc1
- MIC [2]: 1 µg/mL (≈ 4.11 µM)
- MIC [5]: 32 µg/mL (≈ 131 µM)
- MIC [3]: 1 µg/mL (≈ 4.11 µM)
- MIC [6]: 96 µg/mL (≈ 394 µM)
- inhibition [7]: 93%

SMILES: CCC(C)SN1C(=O)[C@H](OC)[C@@H]1c1ccccc1Cl (some centres not stated)
- inhibition [4]: 30%

SMILES: CCC(C)SSc1cccc([N+](=O)[O-])c1 (configuration not stated)
- zone of inhibition at 20 µg/disc [1]: 45 mm
- zone of inhibition at 20 µg/disc [8]: 41 mm
- MIC [2]: 8 µg/mL (≈ 32.9 µM)
- MIC [5]: 32 µg/mL (≈ 131 µM)
- MIC [3]: 8 µg/mL (≈ 32.9 µM)

SMILES: CC1(C)S[C@@H]2[C@H](NC(=O)Cc3ccccc3)C(=O)N2[C@H]1C(=O)O [PENICILLIN G]
- zone of inhibition at 20 µg/disc [1]: 33 mm
- MIC [2]: 0.03 µg/mL (≈ 0.0897 µM)
- MIC [5]: 64 µg/mL (≈ 191 µM)

SMILES: CCSSc1ccc([N+](=O)[O-])cc1
- MIC [2]: 1 µg/mL (≈ 4.64 µM)
- MIC [5]: 16 µg/mL (≈ 74.3 µM)
- MIC [3]: 0.25 µg/mL (≈ 1.16 µM)
- MIC [6]: 16 µg/mL (≈ 74.3 µM)
- inhibition [7]: 98%

SMILES: CSSCCNC(=O)CCNC(=O)[C@@H](O)C(C)(C)COP(=O)(O)OP(=O)(O)OC[C@H]1O[C@@H](n2cnc3c(N)ncnc32)[C@H](O)[C@@H]1OP(=O)(O)O
- IC50 [9]: 57 µM

SMILES: CSSc1ccc(C)c(C)c1
- zone of inhibition at 20 µg/disc [1]: 10 mm

SMILES: CSc1ccc([N+](=O)[O-])cc1
- Activity [2]: inactive

SMILES: CCSSc1cccc([N+](=O)[O-])c1
- zone of inhibition at 20 µg/disc [1]: 45 mm
- zone of inhibition at 20 µg/disc [8]: 40 mm
- MIC [2]: 8 µg/mL (≈ 37.2 µM)
- MIC [5]: 64 µg/mL (≈ 297 µM)
- MIC [3]: 8 µg/mL (≈ 37.2 µM)

SMILES: CC(C)SSc1cccc([N+](=O)[O-])c1
- MIC [2]: < 0.125 µg/mL
- MIC [5]: 16 µg/mL (≈ 69.8 µM)
- MIC [3]: 1 µg/mL (≈ 4.36 µM)

SMILES: CC(C)SSc1ccccc1[N+](=O)[O-]
- zone of inhibition at 20 µg/disc [1]: 31 mm
- zone of inhibition at 20 µg/disc [8]: 27 mm
- MIC [2]: 16 µg/mL (≈ 69.8 µM)
- MIC [5]: 32 µg/mL (≈ 140 µM)
- MIC [3]: 32 µg/mL (≈ 140 µM)

SMILES: CCCCCCCCCCOC(=O)SSCCO
- Activity [10]: Active

SMILES: CCC(C)SSc1ccccc1[N+](=O)[O-] (configuration not stated)
- zone of inhibition at 20 µg/disc [1]: 24 mm
- zone of inhibition at 20 µg/disc [8]: 23 mm
- MIC [2]: 32 µg/mL (≈ 131 µM)
- MIC [5]: 32 µg/mL (≈ 131 µM)
- MIC [3]: 32 µg/mL (≈ 131 µM)

SMILES: CCC(C)SSc1ccc([N+](=O)[O-])cc1 (configuration not stated)
- MIC [2]: 0.8 µg/mL (≈ 3.29 µM)
- MIC [5]: 1 µg/mL (≈ 4.11 µM)
- MIC [3]: 0.5 µg/mL (≈ 2.05 µM)
- MIC [6]: 128 µg/mL (≈ 526 µM)
- inhibition [7]: 96%

SMILES: CN[C@H](CC(C)C)C(=O)N[C@H]1C(=O)N[C@@H](CC(N)=O)C(=O)N[C@H]2C(=O)N[C@H]3C(=O)N[C@H](C(=O)N[C@H](C(=O)O)c4cc(O)cc(O)c4-c4cc3ccc4O)[C@H](O)c3ccc(c(Cl)c3)Oc3cc2cc(c3O[C@@H]2O[C@H](CO)[C@@H](O)[C@H](O)[C@H]2O[C@H]2C[C@](C)(N)[C@H](O)[C@H](C)O2)Oc2ccc(cc2Cl)[C@H]1O [VANCOMYCIN]
- zone of inhibition at 20 µg/disc [1]: 27 mm
- MIC [2]: 0.25 µg/mL (≈ 0.173 µM)

SMILES: CSSc1ccccc1CO
- zone of inhibition at 20 µg/disc [1]: 14 mm

SMILES: CCCSSc1ccc([N+](=O)[O-])cc1
- zone of inhibition at 20 µg/disc [1]: 43 mm
- MIC [2]: 16 µg/mL (≈ 69.8 µM)
- MIC [5]: 16 µg/mL (≈ 69.8 µM)
- MIC [3]: 1 µg/mL (≈ 4.36 µM)
- MIC [6]: 64 µg/mL (≈ 279 µM)
- inhibition [7]: 91%

SMILES: CSSc1ccccc1[N+](=O)[O-]
- zone of inhibition at 20 µg/disc [1]: 37 mm
- zone of inhibition at 20 µg/disc [8]: 31 mm
- MIC [2]: 16 µg/mL (≈ 79.5 µM)
- MIC [5]: 32 µg/mL (≈ 159 µM)
- MIC [3]: 16 µg/mL (≈ 79.5 µM)

SMILES: CSSc1ccc(N)cc1
- zone of inhibition at 20 µg/disc [1]: 0 mm

SMILES: CSSc1ccc([N+](=O)[O-])cc1
- zone of inhibition at 20 µg/disc [1]: 35 mm
- MIC [2]: 16 µg/mL (≈ 79.5 µM)
- MIC [5]: 32 µg/mL (≈ 159 µM)
- MIC [3]: 1 µg/mL (≈ 4.97 µM)
- MIC [6]: 16 µg/mL (≈ 79.5 µM)
- inhibition [7]: 94%

SMILES: CSSCc1ccc([N+](=O)[O-])cc1
- Activity [2]: Active
- MIC [3]: 32 µg/mL (≈ 149 µM)

SMILES: CSSc1ccc(F)c(F)c1
- zone of inhibition at 20 µg/disc [1]: 11 mm

SMILES: CCSSc1ccccc1[N+](=O)[O-]
- zone of inhibition at 20 µg/disc [1]: 40 mm
- zone of inhibition at 20 µg/disc [8]: 35 mm
- MIC [2]: 16 µg/mL (≈ 74.3 µM)
- MIC [5]: 32 µg/mL (≈ 149 µM)
- MIC [3]: 16 µg/mL (≈ 74.3 µM)
